The structures appear in SMILES notation. pIC50, pKi: −log10 of the molar value. Calls of active or inactive are those of the source. No cut-off for these calls is given here.

These results are taken from ChEMBL document CHEMBL4680104, “Structure-Based Optimization of Small-Molecule Inhibitors for the β-Catenin/B-Cell Lymphoma 9 Protein-Protein Interaction” (J Med Chem, 2018).

The subject of series [1] is SW480. The experiment in a line: Cytotoxic activity in human SW480 cells at 50 to 100 uM incubated for 4 hrs by LDH release assay. Conditions: sw480, 4 h, dose 50-100 µM. The class given is cell-based. In outline: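 SW480 cells were seeded at 2 × 10^4 cells/well and kept overnight at 37 °C. They were then exposed to a range of inhibitor concentrations for 4 h. LDH in the culture supernatant was measured with a diagnostic kit by absorbance at 490 nm. Percent cytotoxicity was calculated from experimental release against maximum release, with background subtracted. Run in triplicate.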

Series [2] deals with SW480. Kind of series: Cytotoxicity in human SW480 cells assessed as reduction in cell viability incubated for 72 hrs by MTS assay. Format: functional, cell-based. Particulars: SW480, 72 h. A digest of the protocol: (§1)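 Cells seeded at 5 × 10^3 cells/well, kept overnight at 37 °C, then exposed to inhibitors at various concentrations for 72 h. Viability read with a freshly mixed PMS (0.92 mg/mL) : MTS (2 mg/mL) reagent at 1:19, incubated 3 h at 37 °C, A490 measured. […] Triplicate; mean ± SD.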

The target of series [3] is T1, beta-catenin-B-cell lymphoma 9 protein complex (Homo sapiens, UniProt P35222).
T1 sequence (P35222 whole entry): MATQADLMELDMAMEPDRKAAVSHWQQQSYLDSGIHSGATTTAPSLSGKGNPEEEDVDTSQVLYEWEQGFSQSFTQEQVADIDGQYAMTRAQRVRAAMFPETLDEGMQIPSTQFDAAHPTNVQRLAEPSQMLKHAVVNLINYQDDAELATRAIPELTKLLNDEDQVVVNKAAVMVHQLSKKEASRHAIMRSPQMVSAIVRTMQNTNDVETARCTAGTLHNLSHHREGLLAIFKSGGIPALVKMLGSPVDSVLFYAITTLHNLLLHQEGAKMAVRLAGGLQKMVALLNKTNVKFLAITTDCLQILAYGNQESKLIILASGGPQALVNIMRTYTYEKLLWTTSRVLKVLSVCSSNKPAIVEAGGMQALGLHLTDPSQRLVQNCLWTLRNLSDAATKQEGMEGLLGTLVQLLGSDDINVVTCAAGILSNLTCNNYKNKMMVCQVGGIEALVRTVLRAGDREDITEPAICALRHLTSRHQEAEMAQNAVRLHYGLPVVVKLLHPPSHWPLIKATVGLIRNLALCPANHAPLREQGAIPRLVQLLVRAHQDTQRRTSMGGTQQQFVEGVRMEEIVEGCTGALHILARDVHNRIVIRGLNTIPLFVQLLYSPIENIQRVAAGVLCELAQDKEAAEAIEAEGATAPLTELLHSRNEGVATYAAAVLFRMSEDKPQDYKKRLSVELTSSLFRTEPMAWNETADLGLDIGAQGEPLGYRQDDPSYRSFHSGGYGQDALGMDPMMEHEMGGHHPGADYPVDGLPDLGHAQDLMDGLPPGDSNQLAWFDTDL
T1 sequence (O00512 whole entry): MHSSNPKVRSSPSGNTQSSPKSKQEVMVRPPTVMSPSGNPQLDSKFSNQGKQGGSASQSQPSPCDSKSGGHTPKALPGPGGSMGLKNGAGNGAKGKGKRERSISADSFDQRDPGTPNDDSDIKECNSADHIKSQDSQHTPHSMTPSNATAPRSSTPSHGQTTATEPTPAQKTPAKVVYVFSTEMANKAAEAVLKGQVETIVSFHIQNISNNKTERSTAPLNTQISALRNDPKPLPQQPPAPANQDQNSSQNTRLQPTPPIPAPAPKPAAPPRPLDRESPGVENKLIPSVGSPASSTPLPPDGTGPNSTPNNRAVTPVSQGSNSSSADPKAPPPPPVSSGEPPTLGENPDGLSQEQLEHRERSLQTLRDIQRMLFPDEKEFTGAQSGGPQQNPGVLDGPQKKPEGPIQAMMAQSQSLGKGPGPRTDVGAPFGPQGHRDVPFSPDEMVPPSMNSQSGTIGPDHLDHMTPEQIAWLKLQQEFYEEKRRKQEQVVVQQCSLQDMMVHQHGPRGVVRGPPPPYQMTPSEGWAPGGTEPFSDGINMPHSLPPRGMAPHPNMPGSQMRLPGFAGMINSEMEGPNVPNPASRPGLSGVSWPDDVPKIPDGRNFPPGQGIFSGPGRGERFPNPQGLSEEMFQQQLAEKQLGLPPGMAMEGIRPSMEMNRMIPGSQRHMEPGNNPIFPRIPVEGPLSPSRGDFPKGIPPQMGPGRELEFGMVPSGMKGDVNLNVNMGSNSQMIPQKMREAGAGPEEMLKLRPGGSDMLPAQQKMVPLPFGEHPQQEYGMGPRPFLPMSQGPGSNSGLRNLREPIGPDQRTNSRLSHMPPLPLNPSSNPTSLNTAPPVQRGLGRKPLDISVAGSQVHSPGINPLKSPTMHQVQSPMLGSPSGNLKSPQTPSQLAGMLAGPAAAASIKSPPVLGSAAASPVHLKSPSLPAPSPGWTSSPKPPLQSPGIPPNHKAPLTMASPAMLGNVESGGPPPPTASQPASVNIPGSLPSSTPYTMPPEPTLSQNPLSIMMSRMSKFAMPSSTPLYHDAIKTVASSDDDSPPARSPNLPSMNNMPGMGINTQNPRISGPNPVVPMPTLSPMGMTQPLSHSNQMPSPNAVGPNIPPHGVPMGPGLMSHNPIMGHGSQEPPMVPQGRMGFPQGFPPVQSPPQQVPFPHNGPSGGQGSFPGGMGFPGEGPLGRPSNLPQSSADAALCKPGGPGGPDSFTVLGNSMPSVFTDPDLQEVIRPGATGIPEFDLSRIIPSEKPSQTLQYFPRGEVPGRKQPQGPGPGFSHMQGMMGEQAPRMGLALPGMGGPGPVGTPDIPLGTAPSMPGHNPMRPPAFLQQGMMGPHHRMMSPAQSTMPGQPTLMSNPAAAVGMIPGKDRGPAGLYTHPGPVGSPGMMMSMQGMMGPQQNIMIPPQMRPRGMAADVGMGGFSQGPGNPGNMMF
The experiment in a line: Inhibition of protein interaction between C-terminal 6x-histidine tagged full-length beta-catenin (1 to 781 residues) (unknown origin)/N-terminal biotinylated human BCL9 ( 350 to 375 residues) incubated for 1 hr by Alpha-screen competitive inhibition assay. The class given is protein-complex assay. In outline: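 Full-length β-catenin (residues 1–781) with a C-terminal His6 tag was expressed in E. coli BL21(DE3) after IPTG induction at 20 °C. It was purified by Ni-NTA, anion-exchange and size-exclusion chromatography. For the assay, 40 nM β-catenin was preincubated for 30 min at 4 °C with 5 nM biotinylated BCL9 or 10 nM biotinylated E-cadherin. Inhibitor was then added for 1 h at 4 °C, followed by 10 μg/mL donor and acceptor beads for 1 h at 4 °C. IC50 was obtained by nonlinear fit and converted to Ki by the Nikolovska-Coleska method. Triplicate, mean ± SD.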

Series [4] deals with MDA-MB-231. The experiment in a line: Cytotoxicity in human MDA-MB-231 cells assessed as reduction in cell viability incubated for 72 hrs by MTS assay. Particulars: MDA-MB-231, 72 h. The class given is functional, cell-based. A digest of the protocol: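 Triple-negative breast cancer line seeded at 5 × 10^3 cells/well, held overnight at 37 °C, then exposed to inhibitor over a concentration range for 72 h. Viability read out with a fresh 1:19 mix of PMS (0.92 mg/mL) and MTS (2 mg/mL), incubated 3 h at 37 °C, A490 measured.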

Series [5] relates to HCT-116. Kind of series: Cytotoxicity in human HCT-116 cells assessed as reduction in cell viability incubated for 72 hrs by MTS assay. The class given is functional, cell-based. Conditions: HCT-116, 72 h. In outline: as §1
For series [6], the system named is A549. Kind of series: Cytotoxicity in human A549 cells assessed as reduction in cell viability incubated for 72 hrs by MTS assay. Conditions: A549, 72 h. Format: functional, cell-based. In outline: as §1
Series [7] concerns the target T1, beta-catenin-B-cell lymphoma 9 protein complex. The experiment in a line: Inhibition of protein interaction between beta-catenin (unknown origin)/BCL9 in HEK293 cells transfected with beta-catenin assessed as reduction in Wnt/beta-catenin transactivation incubated for 24 hrs by Wnt-responsive TOP-Flash luciferase reporter assay. Format: cell-based. In outline: (§2)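 HEK293 cells were cotransfected using FuGENE6 with 45 ng TOPFlash or FOPFlash reporter, 135 ng pcDNA3.1-β-catenin and 20 ng pCMV-RL normalization reporter. After 24 h in DMEM with 10% FBS at 37 °C, inhibitors or DMSO were added for 24 h. Reporter activity was read with a dual luciferase system, normalized, and compared with DMSO-treated cells. Triplicate.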

Series [8] has as its target T2, beta-catenin-B-cell lymphoma 9 protein complex (Homo sapiens) (UniProt P35222+O00512). Kind of series: Inhibition of protein interaction between beta-catenin (unknown origin)/BCL9 in human HEK293 cells transfected with beta-catenin assessed as reduction in Wnt/beta-catenin transactivation incubated for 24 hrs by Wnt-responsive FOP-Flash luciferase reporter assay.
For series [9], the target named is T2, beta-catenin-B-cell lymphoma 9 protein complex (Homo sapiens). The experiment in a line: Inhibition of protein interaction between beta-catenin (unknown origin)/BCL9 in HEK293 cells transfected with beta-catenin assessed as reduction in Wnt/beta-catenin transactivation incubated for 24 hrs by Wnt-responsive FOP-Flash luciferase reporter assay. The class given is cell-based. In outline: as §2

Series [10] deals with T1, beta-catenin-B-cell lymphoma 9 protein complex. The experiment in a line: Inhibition of protein interaction between beta-catenin (unknown origin)/BCL9 in human SW480 cells transfected with beta-catenin assessed as reduction in Wnt/beta-catenin transactivation incubated for 24 hrs by Wnt-responsive TOP-Flash luciferase reporter assay. The class given is cell-based.

As for `Cc1ccc(-c2cc(NC(=O)c3ccc(O[C@H]4CCNC4)c(-c4ccc(F)c(F)c4)c3)ccc2O[C@H]2CCNC2)cc1.Cl.Cl`, the Activity entry in [1] was “Toxic”. In addition, the pIC50 in series [2] was 5.80. In series [3], this compound had a pKi of 5.19.

Take `Cc1cccc(-c2cc(NC(=O)c3ccc(O[C@H]4CCNC4)c(-c4ccc(F)c(F)c4)c3)ccc2O[C@H]2CCNC2)c1.Cl.Cl`: the pIC50 in series [4] is 5.85; in series [2], 5.66; in series [5], 5.85; in series [6], 5.35. In addition, the Activity entry in series [1] is recorded as “Toxic”. In series [3], this compound gave a pKi of 5.51.

For `Cl.Cl.O=C(Nc1ccc(O[C@H]2CCNC2)c(-c2ccc(F)nc2)c1)c1ccc(O[C@H]2CCNC2)c(-c2ccc(F)c(F)c2)c1`, the Activity result in series [1] is “Toxic”. For the same compound, the pIC50 in series [2] is 4.82. In [3], this compound gave a pKi of 4.80.

`Cl.Cl.O=C(Nc1ccc(O[C@H]2CCNC2)c(-c2ccc(F)cc2)c1)c1ccc(O[C@H]2CCNC2)c(-c2ccc(F)nc2)c1`: in [1], the Activity entry was “Non-Toxic”. The pIC50 in [2] is 4.68. For the same compound, in series [3], the pKi was 4.72.

As for `Cl.Cl.N#Cc1cccc(-c2cc(NC(=O)c3ccc(O[C@H]4CCNC4)c(-c4ccc(F)c(F)c4)c3)ccc2O[C@H]2CCNC2)c1`, the Activity entry in series [1] is on record as “Toxic”. For the same compound, the results for the pIC50 in series [7] and in series [2] were less than 4.60 and 5.37, respectively. In addition, the pKi in series [3] was 5.38.

Regarding `Cl.Cl.O=C(Nc1cnc(O[C@H]2CCNC2)c(-c2ccc(F)cc2)c1)c1cnc(O[C@H]2CCNC2)c(-c2ccc(F)c(F)c2)c1`, the Activity entry in [1] is recorded as “Toxic”. In addition, in series [2], the pIC50 is 5.00. Moreover, in series [3], the pKi is 5.14.

Regarding `Cl.Cl.O=C(Nc1ccc(O[C@H]2CCNC2)c(-c2ccc(F)cc2)c1)c1ccc(O[C@H]2CCNC2)c(C2=CCCCC2)c1`, the inhibition result in series [8] and in series [9] was “Active” each time. Further, the pIC50 in series [4] was 5.47; in series [2], 5.43; in [5] it was 5.16; in series [10] it was 5.06. In addition, in series [1], the Activity entry is reported as “Toxic”. Further, the pKi in series [3] is 5.15.

For the compound `Cl.Cl.N#Cc1ccc(-c2cc(NC(=O)c3ccc(O[C@H]4CCNC4)c(-c4ccc(F)c(F)c4)c3)ccc2O[C@H]2CCNC2)cc1`, the Activity result in series [1] is given as “Toxic”. In addition, the pIC50 in series [7] was less than 4.60; in series [2], 5.21. Besides, the pKi in series [3] is 5.42.

Consider `Cl.Cl.O=C(Nc1ccc(O[C@H]2CCNC2)c(-c2ccccc2C(F)(F)F)c1)c1ccc(O[C@H]2CCNC2)c(-c2ccc(F)c(F)c2)c1`, for which, in [1], the Activity entry is recorded as “Toxic”. In addition, the pIC50 in series [2] was 5.59. Further, the pKi in [3] is 5.42.

For `Cc1ccccc1-c1cc(NC(=O)c2ccc(O[C@H]3CCNC3)c(-c3ccc(F)c(F)c3)c2)ccc1O[C@H]1CCNC1.Cl.Cl`, the inhibition entry in series [8] and in series [9] was “Active” each time. Further, the pIC50 in series [4] is 5.51; in series [2], 5.92; in series [5] it was 5.24; in series [10] it was 5.28; in series [6] it was 4.64. In addition, in series [1], the Activity result was “Toxic”. Also, the pKi in [3] is 5.23.

For `Cl.Cl.O=C(Nc1ccc(O[C@H]2CCNC2)c(-c2ccc(F)cc2)c1)c1ccc(O[C@H]2CCNC2)c(C2CCCCC2)c1`, the Activity entry in series [1] is listed as “Toxic”. The figures for the pIC50 in [2], in [5] and in series [6] were 5.18, 5.42 and 5.42, respectively. This compound also showed a pKi in [3] of 4.85.

Turning to `Cl.Cl.O=C(Nc1cnc(O[C@H]2CCNC2)c(-c2ccc(F)cc2)c1)c1ccc(O[C@H]2CCNC2)c(-c2ccc(F)c(F)c2)c1`, the inhibition entry in series [8] and in [9] was “Active” in each case. Also, the pIC50 in [4] is 5.51; in series [7], 5.00; in series [2], 5.77; in series [10], 5.11; in series [6], 4.54. For the same compound, the Activity entry in series [1] is reported as “Toxic”. This compound showed a pKi in [3] of 5.09.
